Source: ChEMBL document CHEMBL1671809, “Discovery of phosphoric acid mono-{2-[(E/Z)-4-(3,3-dimethyl-butyrylamino)-3,5-difluoro-benzoylimino]-thiazol-3-ylmethyl} ester (Lu AA47070): a phosphonooxymethylene prodrug of a potent and selective hA(2A) receptor antagonist” (J Med Chem, 2011)
In brackets after ≈: the same amount, converted by molar mass.

What was measured:
Adenosine receptor A1 = target: T1, Adenosine receptor A1 (Homo sapiens, UniProt P30542); assay: Displacement of [3H]-DPCPX from human adenosine A1 receptor expressed in CHO cells after 30 mins by scintillation counting; assay type: cell-based
T1 sequence (P30542 whole entry): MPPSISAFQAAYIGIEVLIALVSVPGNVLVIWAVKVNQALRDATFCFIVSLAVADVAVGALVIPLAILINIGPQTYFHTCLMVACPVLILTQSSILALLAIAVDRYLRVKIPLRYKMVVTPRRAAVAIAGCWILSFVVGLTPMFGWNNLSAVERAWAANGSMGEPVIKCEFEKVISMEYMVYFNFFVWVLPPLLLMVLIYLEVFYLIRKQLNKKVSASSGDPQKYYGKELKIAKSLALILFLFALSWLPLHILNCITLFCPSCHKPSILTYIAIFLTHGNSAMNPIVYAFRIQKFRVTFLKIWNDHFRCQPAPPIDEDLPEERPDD
Procedure, shortened: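 CHO-hA1 membranes at 10.8 μg protein/well, pretreated with adenosine deaminase (2 U/mL, 30 min, 37 C), were incubated with 1 nM [3H]-DPCPX in 50 mM Tris/HCl pH 7.4 for 30 min at 25 C across 10 compound concentrations. Filtration on PEI-soaked GF/B, scintillation counting. Nonspecific binding by CGS15943. Ki by Cheng-Prusoff. Means of ≥2 determinations.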

Homo sapiens = species on record: Homo sapiens; assay: Selectivity ratio of Ki for human adenosine A1 receptor to Ki for human adenosine A2A receptor
Adenosine receptor A3 = target: T2, Adenosine receptor A3 (Homo sapiens, UniProt P0DMS8); assay: Displacement of [3H]-AB-MECA from human recombinant adenosine A3 receptor expressed in CHO-K1 cells after 60 mins; assay type: cell-based
T2 sequence (P0DMS8 whole entry): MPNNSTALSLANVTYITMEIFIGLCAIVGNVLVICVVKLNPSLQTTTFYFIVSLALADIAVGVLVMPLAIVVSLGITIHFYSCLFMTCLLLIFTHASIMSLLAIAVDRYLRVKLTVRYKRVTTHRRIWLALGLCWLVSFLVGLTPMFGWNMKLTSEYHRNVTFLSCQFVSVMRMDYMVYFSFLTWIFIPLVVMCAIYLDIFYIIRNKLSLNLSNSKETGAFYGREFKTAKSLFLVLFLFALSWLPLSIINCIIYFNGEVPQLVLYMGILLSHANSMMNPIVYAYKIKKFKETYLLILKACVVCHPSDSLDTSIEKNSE

[1] = Intrinsic clearance in dog hepatocytes at 0.2 uM after 60 mins; assay type: ADME, cell-based, Canis lupus familiaris, Liver, Hepatocyte; conditions: 1 h
Procedure, shortened: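 Pooled cryopreserved hepatocytes: human (three donors), male Sprague-Dawley rat (two donors), male beagle dog (two donors). Cells at 10^6/mL in DMEM with 5 mM HEPES, 37 C, 15 min preincubation; compound at 0.2 μM. Samples at 0-60 min, depletion by LC-MS/MS. t1/2 scaled to CLint with 120 (human, rat) or 240 (dog) million cells/g liver. n = 1.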

[2] = Protein binding in rat serum at 1 uM after 60 mins by LC/MS-MS; assay type: ADME, cell-free; conditions: read-out: PPB (converted)
[3] = Ratio of drug level whole brain to plasma in abcb1a-deficient mouse at 1 mg/kg, po after 50 mins
[4] = Tmax in Sprague-Dawley rat at 1 mg/kg, po; assay type: ADME, organism-based; parameters: dose 1 mg/kg, route oral; conditions: in vivo
Procedure, shortened: (§1)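 Awake Sprague-Dawley rats carrying a carotid catheter were dosed with 0.5 mg/kg iv or 1 mg/kg po in aqueous 25% cremophore, n = 3 per route. Ten 100 μL blood samples were collected automatically over 20 h. Plasma was assayed by HTLC-MS/MS. Parameters came from a two-compartment model with first-order absorption (po) and elimination.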

Rattus norvegicus = assay: Cmax in Sprague-Dawley rat at 1 mg/kg, po; assay type: ADME, organism-based; parameters: dose 1 mg/kg, route oral; conditions: in vivo; procedure, shortened: as §1
[5] = Plasma clearance in Sprague-Dawley rat at 0.5 mg/kg, iv and 1 mg/kg, po; assay type: ADME, organism-based; procedure, shortened: as §1
Mus musculus = assay: Reversal of haloperidol-induced hypolocomotion in po dosed NMRI mouse administered 30 mins before haloperidol challenge measured for 20 mins; assay type: functional
Procedure, shortened: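 Male NMRI mice (n = 8/group) were given compound po in 25% cremophor/saline, then haloperidol 0.63 mg/kg sc 30 min later. After 15 min they went into photocell activity boxes, and locomotion was recorded for 20 min. ED50 by sigmoidal fit with top 100 and bottom 0.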

[6] = Aqueous solubility of the compound at pH 7.4; assay type: physicochemical; conditions: buffer
Procedure, shortened: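 About 5 mg solid was shaken overnight in 1 mL of 25 mM phosphate buffer, pH 7.4, after 3 min sonication; more solid was added if it all dissolved. The suspension was filtered through 0.22 μm PVDF and the solution measured by HPLC against a standard curve.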

Ki (Adenosine receptor A1): 410 nM | Ratio Ki (Homo sapiens): 69 | Ki (Adenosine receptor A3): > 10000 nM | CL [1]: 346 mL/min | fraction unbound at 1 h, 1 µM [2]: 0.03 | Kp at 50 min [3]: 0.8 | Tmax [4]: 30 min | Cmax (Rattus norvegicus): 878 ng/mL | clearance [5]: 5 mL/min/kg | solubility [6]: 1 µg/mL (≈ 2.83 µM)
Compound: CC(C)(C)CC(=O)Nc1c(F)cc(C(=O)Nc2nccs2)cc1F
Activity (Mus musculus): Dose-dependent effect | ED50 (Mus musculus): 0.5 mg/kg
